Measured values published in ChEMBL document CHEMBL4024779, “Novel Terminal Bipheny-Based Diapophytoene Desaturases (CrtN) Inhibitors as Anti-MRSA/VISR/LRSA Agents with Reduced hERG Activity” (J Med Chem, 2018).
Calls of active or inactive are those of the source. No cut-off for these calls is given here.

Columns and labels:
[1] = target: T1, 4,4'-diapophytoene desaturase (4,4'-diaponeurosporene-forming) (Staphylococcus aureus (strain USA300), UniProt Q2FDU6); test: Inhibition of CrtN in methicillin-resistant Staphylococcus aureus LAC USA300 assessed as reduction in staphyloxanthin levels after 48 hrs by spectrophotometric method-based pigment inhibition assay
T1 sequence (Q2FDU6 whole entry): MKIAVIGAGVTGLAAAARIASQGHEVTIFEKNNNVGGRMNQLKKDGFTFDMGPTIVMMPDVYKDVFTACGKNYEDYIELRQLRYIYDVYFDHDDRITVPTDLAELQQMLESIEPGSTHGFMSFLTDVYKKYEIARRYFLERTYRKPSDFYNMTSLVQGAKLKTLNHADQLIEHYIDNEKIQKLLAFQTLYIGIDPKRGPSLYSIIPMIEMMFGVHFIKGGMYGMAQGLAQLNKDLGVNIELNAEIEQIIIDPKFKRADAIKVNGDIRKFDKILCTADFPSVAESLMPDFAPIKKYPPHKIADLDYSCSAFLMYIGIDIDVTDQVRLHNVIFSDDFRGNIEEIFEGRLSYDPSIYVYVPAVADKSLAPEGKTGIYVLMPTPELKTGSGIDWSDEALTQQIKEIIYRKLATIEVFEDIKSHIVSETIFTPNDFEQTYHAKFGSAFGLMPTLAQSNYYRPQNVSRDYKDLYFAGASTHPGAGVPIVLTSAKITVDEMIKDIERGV

HepG2 = test: Cytotoxicity against human HepG2 cells after 43 hrs by Alamar blue dye-based fluorescence assay; assay type: cell-based; settings: HepG2, 43 h
[2] = Aqueous solubility of compound after 24 hrs by HPLC method; assay type: physicochemical
Trichophyton verrucosum = test: In vitro antifungal activity against Trichophyton verrucosum after 7 days by serial dilution method; assay type: functional; settings: 168 h
Staphylococcus aureus [3] = test: Antibacterial activity against Staphylococcus aureus Newman assessed as change in bacterial growth at 0.2 mM […]; assay type: functional
Staphylococcus aureus [4] = test: Antibacterial activity against methicillin-resistant Staphylococcus aureus USA300 LAC assessed as change in bacterial growth at 0.2 mM […]; assay type: functional
Staphylococcus aureus [5] = test: Antibacterial activity against methicillin-resistant Staphylococcus aureus Mu50 assessed as change in bacterial growth at 0.2 mM […]; assay type: functional
Staphylococcus aureus [6] = test: Antibacterial activity against methicillin-resistant Staphylococcus aureus NRS271 assessed as change in bacterial growth at 0.2 mM […]; assay type: functional
Staphylococcus aureus [7] = test: Chemo-sensitization activity in human whole blood infected with compound-pre-treated non-pigmented Staphylococcus aureus Newman strain assessed as whole blood-induced bacterial killing by measuring survival rate at 1 uM after 6 hrs by serial dilution method (reference value: 13.3%); assay type: functional
Staphylococcus aureus [8] = test: Chemo-sensitization activity in non-pigmented Staphylococcus aureus Newman assessed as increase in H2O2-induced bacterial death by measuring survival rate at 1 uM pre-incubated for 24 hrs followed by H2O2 addition measured after 30 mins by serial dilution method (reference value: 33.3%); assay type: functional
Method in brief: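 S. aureus Newman was pre-incubated with 1 µM compound, with N-acetylcysteine as antioxidant control, or mock-treated. Cells were then exposed to 1.5% H2O2. Percent bacterial survival was compared with the mock-treated culture.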

Staphylococcus aureus [9] = test: In vivo anti-virulence activity against Staphylococcus aureus Newman infected in BALB/c mouse model assessed as reduction in bacterial load in kidneys at 0.4 mg bid for 3.5 days administered intraperitoneally 6 hrs post infection by serial dilution method; assay type: functional, organism-based
Method in brief: (§1)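 Mice (n=10 per group) got 2.3 × 10^7 CFU S. aureus Newman by retro-orbital injection. Compound was given intraperitoneally b.i.d., either 24 h before infection (4.5 d) or 6 h after infection (3.5 d). Mice were sacrificed after 4.5 d and CFU counted in kidneys and hearts. Groups were compared by two-tailed Mann-Whitney test.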

Staphylococcus aureus [10] = test: In vivo anti-virulence activity against Staphylococcus aureus Newman infected in BALB/c mouse model assessed as reduction in bacterial load in heart at 0.4 mg bid for 3.5 days administered intraperitoneally 6 hrs post infection by serial dilution method; assay type: functional, organism-based; method in brief: as §1
Staphylococcus aureus [11] = test: In vivo anti-virulence activity against methicillin-resistant Staphylococcus aureus Mu50 infected in BALB/c mouse model assessed as reduction in bacterial load in kidneys at 0.4 mg bid for 4.5 days administered intraperitoneally 24 hrs prior to infection by serial dilution method; assay type: functional; set-up: scale not given: the % may be the effect or the level left
Method in brief: (§2)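 Mice (n=10 per group) infected retro-orbitally with S. aureus Mu50 (1.1 × 10^9 or 1.3 × 10^9 CFU) or NRS271 (2.3 × 10^8 CFU). Compound given i.p. b.i.d., either 6 h after infection for 3.5 d or 24 h before infection for 4.5 d. Mice killed after 4.5 d; log10 CFU per organ counted in kidneys and hearts. Two-tailed Mann−Whitney test.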

Staphylococcus aureus [12] = test: In vivo anti-virulence activity against methicillin-resistant Staphylococcus aureus Mu50 infected in BALB/c mouse model assessed as reduction in bacterial load in kidneys at 0.4 mg bid for 3.5 days administered intraperitoneally 6 hrs post infection by serial dilution method; assay type: functional; set-up: scale not given: the % may be the effect or the level left; method in brief: as §2
Staphylococcus aureus [13] = test: In vivo anti-virulence activity against methicillin-resistant Staphylococcus aureus Mu50 infected in BALB/c mouse model assessed as reduction in bacterial load in kidneys at 0.1 mg bid for 3.5 days administered intraperitoneally 6 hrs post infection by serial dilution method; assay type: functional; set-up: scale not given: the % may be the effect or the level left; method in brief: as §2
Staphylococcus aureus [14] = test: In vivo anti-virulence activity against methicillin-resistant Staphylococcus aureus Mu50 infected in BALB/c mouse model assessed as reduction in bacterial load in heart at 0.1 mg bid for 4.5 days administered intraperitoneally 24 hrs prior to infection by serial dilution method; assay type: functional; set-up: scale not given: the % may be the effect or the level left
Method in brief: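 Mice were challenged with 1.3 × 10^9 CFU Mu50. Compound was given intraperitoneally, either 24 h before or 6 h after infection. Log10 CFU was counted in kidneys and hearts.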

Staphylococcus aureus [15] = test: In vivo anti-virulence activity against methicillin-resistant Staphylococcus aureus Mu50 infected in BALB/c mouse model assessed as reduction in bacterial load in heart at 0.4 mg bid for 3.5 days administered intraperitoneally 6 hrs post infection by serial dilution method; assay type: functional; set-up: scale not given: the % may be the effect or the level left; method in brief: as §2
Staphylococcus aureus [16] = test: In vivo anti-virulence activity against methicillin-resistant Staphylococcus aureus NRS271 infected in BALB/c mouse model assessed as reduction in bacterial load in kidneys at 0.4 mg bid for 4.5 days administered intraperitoneally 24 hrs prior to infection by serial dilution method; assay type: functional; set-up: scale not given: the % may be the effect or the level left; method in brief: as §2
Staphylococcus aureus [17] = test: In vivo anti-virulence activity against methicillin-resistant Staphylococcus aureus NRS271 infected in BALB/c mouse model assessed as reduction in bacterial load in kidneys at 0.1 mg bid for 4.5 days administered intraperitoneally 24 hrs prior to infection by serial dilution method; assay type: functional; set-up: scale not given: the % may be the effect or the level left; method in brief: as §2
Staphylococcus aureus [18] = test: In vivo anti-virulence activity against methicillin-resistant Staphylococcus aureus NRS271 infected in BALB/c mouse model assessed as reduction in bacterial load in kidneys at 0.1 mg bid for 3.5 days administered intraperitoneally 6 hrs post infection by serial dilution method; assay type: functional; set-up: scale not given: the % may be the effect or the level left; method in brief: as §2
Staphylococcus aureus [19] = test: In vivo anti-virulence activity against methicillin-resistant Staphylococcus aureus NRS271 infected in BALB/c mouse model assessed as reduction in bacterial load in heart at 0.4 mg bid for 3.5 days administered intraperitoneally 6 hrs post infection by serial dilution method; assay type: functional; set-up: scale not given: the % may be the effect or the level left; method in brief: as §2
Staphylococcus aureus [20] = test: In vivo anti-virulence activity against methicillin-resistant Staphylococcus aureus NRS271 infected in BALB/c mouse model assessed as reduction in bacterial load in heart at 0.1 mg bid for 3.5 days administered intraperitoneally 6 hrs post infection by serial dilution method; assay type: functional; set-up: scale not given: the % may be the effect or the level left; method in brief: as §2
Staphylococcus aureus [21] = test: Antibacterial activity against Staphylococcus aureus Newman derived after 12 passage by broth dilution method; assay type: functional

| Compound | IC50 [1] [nM] | IC50 (HepG2) [µM] | solubility at 24 h [2] [µg/mL] | MIC80 (Trichophyton verrucosum) [µg/mL] | Activity (Staphylococcus aureus [3]) | Activity (Staphylococcus aureus [4]) | Activity (Staphylococcus aureus [5]) | Activity (Staphylococcus aureus [6]) | Activity (Staphylococcus aureus [9]) | Activity (Staphylococcus aureus [10]) | Activity (Staphylococcus aureus [11]) [%] | Activity (Staphylococcus aureus [12]) [%] | Activity (Staphylococcus aureus [13]) [%] | Activity (Staphylococcus aureus [14]) [%] | Activity (Staphylococcus aureus [15]) [%] | Activity (Staphylococcus aureus [16]) [%] | Activity (Staphylococcus aureus [17]) [%] | Activity (Staphylococcus aureus [18]) [%] | Activity (Staphylococcus aureus [19]) [%] | Activity (Staphylococcus aureus [20]) [%] | further results |
| --- | --- | --- | --- | --- | --- | --- | --- | --- | --- | --- | --- | --- | --- | --- | --- | --- | --- | --- | --- | --- | --- |
| CN(C/C=C/c1ccc(-c2ccccc2)cc1)Cc1coc2ccccc12.Cl | 1.9 | 106 | 200 | > 64 | inactive | inactive | inactive | inactive | Active | Active | >95 | >95 | >95 | >95 | >95 | >95 | >95 | >95 | >95 | >95 | survival at 1 µM (Staphylococcus aureus [7]): 1.3%; survival at 1 µM (Staphylococcus aureus [8]): 3%; IC90 (Staphylococcus aureus [21]): 1.8 nM |
| CN(C/C=C/c1ccc(-c2ccccc2)cc1)Cc1cccc2cc[nH]c12.Cl | 4 | 21.9 | 200 | > 64 | inactive | inactive | inactive | inactive | inactive | inactive | >95 | >95 | >95 | >95 | >95 | >95 | >95 | >95 | >95 | >95 | Activity (Staphylococcus aureus [7]): Active; Activity (Staphylococcus aureus [8]): Active; IC90 (Staphylococcus aureus [21]): 2.6 nM |
